This note sets out measurements from ChEMBL document CHEMBL1641445, “Synthesis, antiprotozoal, antimicrobial, β-hematin inhibition, cytotoxicity and methemoglobin (MetHb) formation activities of bis(8-aminoquinolines)” (Bioorg Med Chem, 2011).

In data set [1] the test system is Candida albicans. In words: Antifungal activity against Candida albicans ATCC 90028. The format is functional, organism-based.
Data set [2] has as its system Candida albicans. In words: Antifungal activity against Candida albicans ATCC 90028 at 20 ug/ml. The format is functional, organism-based.
The subject of data set [3] is Plasmodium falciparum. In words: Antimalarial activity against chloroquine-resistant Plasmodium falciparum W2 by LDH assay. Type of data set: functional, organism-based. Conditions: Plasmodium falciparum, W2; read-out: IC50. Summed up: (§1)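 Antiplasmodial activity was measured in vitro against P. falciparum blood-stage cultures. Read-out was parasite lactate dehydrogenase (LDH) activity, with IC50 values expressed in µg/mL. The same protocol was used for the D6 and W2 strains.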

Another data set relates to Nakaseomyces glabratus. Briefly: Antifungal activity against Candida glabrata at 20 ug/ml. The format is functional, organism-based.
A further data set has as its system Pichia kudriavzevii. In words: Antifungal activity against Candida krusei at 20 ug/ml. The format is functional, organism-based.
The subject of data set [4] is Cryptococcus neoformans. Briefly: Antifungal activity against Cryptococcus neoformans ATCC 90113 at 20 ug/ml. Type of data set: functional, organism-based.
Data set [5] is described as follows: Inhibition of beta-hematin formation. The format is functional.
Data set [6] relates to Staphylococcus aureus. In words: Antibacterial activity against methicillin-resistant Staphylococcus aureus ATCC 43300 by CLSI method. The format is functional, organism-based. Summed up:
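Broth dilution method (NCCLS M7-A5). […] MIC is the lowest concentration allowing no detectable growth. MBC is the lowest concentration killing the organism. Highest test concentration was 20 µg/mL.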

Data set [7] concerns Mycobacterium intracellulare. Briefly: Antibacterial activity against Mycobacterium intracellular ATCC 23068 by CLSI method. Type of data set: functional, organism-based.
A further data set concerns Aspergillus fumigatus. Briefly: Antifungal activity against Aspergillus fumigatus ATCC 90906 at 20 ug/ml. The format is functional, organism-based.
Data set [8] is described as follows: Hematotoxicity against RBC assessed as formation of methemoglobin at 20 ug/ml relative to control. The format is cell-based. Conditions: erythrocyte. Summed up: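 Metabolism-linked methemoglobin toxicity in vitro. Percent MetHb formation was determined at 20 µg/mL of compound relative to vehicle control.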
The subject of the next data set is Vero. Briefly: Cytotoxicity against african green monkey Vero cells up to 10 ug/ml by neutral red assay. Type of data set: cell-based. Conditions: chlorocebus sabaeus. In short, it runs like this: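 Vero (monkey kidney) cells were exposed up to a highest concentration of 10 µg/mL. Viability was read by neutral red uptake.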
In the next data set the test system is Leishmania donovani. In words: Antileishmanial activity against promastigotes of Leishmania donovani by alamar blue assay. Type of data set: functional, organism-based. Conditions: Leishmania donovani; for IC50: read-out: IC50.
Data set [9] relates to Plasmodium falciparum. Briefly: Antimalarial activity against chloroquine-sensitive Plasmodium falciparum D6 by LDH assay. The format is functional, organism-based. Conditions: Plasmodium falciparum, D6; read-out: IC50. Summed up: as §1
The test system of data set [10] is Cryptococcus neoformans. In words: Antifungal activity against Cryptococcus neoformans ATCC 90113. The format is functional, organism-based.
The next data set has as its system Plasmodium berghei. In words: Antimalarial activity against Plasmodium berghei infected in mouse assessed as negative parasitemia level at 100 mg/kg, po qd for 4 days measured up to 7 days. Type of data set: functional, organism-based. The arrangement: dose 100 mg/kg. Summed up:
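Mice infected with P. berghei (sensitive strain), 6 per group, dosed orally at 10–100 mg/kg/day × 4. Suppression meant negative parasitemia in all treated animals up to D+7. Survivors were counted at D+60.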

Data set [11] has as its system Mycobacterium intracellulare. Briefly: Antibacterial activity against Mycobacterium intracellular ATCC 23068 at 20 ug/ml by CLSI method. The format is functional, organism-based.
Data set [12] deals with Staphylococcus aureus. In words: Antibacterial activity against Staphylococcus aureus by CLSI method. The format is functional, organism-based.

The source made the active and inactive calls. The calls are words filed in the database; no cut-off is given here.

Take `COc1cc(NC(C)CCCNC(=S)NCCCC(C)Nc2cc(OC)cc3cccnc23)c2ncccc2c1.Cl.Cl` (stereo not given): the IC50 in the data set on Candida albicans [1] was 10 µg/mL; in the data set on Plasmodium falciparum [3], 2.4 µg/mL; in data set [5], greater than 1000 µM; in the data set on Staphylococcus aureus [6], 3 µg/mL; in data set [7], 4.5 µg/mL; with Leishmania donovani it was 4 µg/mL. Also, the IC50 in the data set on Plasmodium falciparum [9] came out at 2.3 µg/mL; in the data set with Cryptococcus neoformans [10], 15 µg/mL. The MFC result in the data set with Candida albicans [2] and in the data set on Cryptococcus neoformans [4] was “inactive” each time. For the same compound, the result in the data set with Nakaseomyces glabratus, in the data set on Pichia kudriavzevii and with Aspergillus fumigatus was inactive. Further, in the data set with Cryptococcus neoformans [4], the MIC entry is “inactive”. In the data set with Staphylococcus aureus [6], the MBC came to 10 µg/mL. For the same compound, the MIC against Staphylococcus aureus [6] amounted to 5 µg/mL. Moreover, the Methemoglobin formation in data set [8] is listed as 3.7%. Besides, the Activity entry in the data set on Vero is on record as “Non-toxic”. Also, in the data set with Leishmania donovani, the IC90 worked out at 20 µg/mL.
As for `COc1cc(NC(C)CCCNCOC(=O)NCCCC(C)Nc2cc(OC)cc3cccnc23)c2ncccc2c1.Cl.Cl` (stereo not given), the IC50 result with Candida albicans [2] was “Not Active”; in [5] it was 101 µM; in the data set on Leishmania donovani it was 20 µg/mL; with Plasmodium falciparum [9], 2.6 µg/mL; in the data set with Cryptococcus neoformans [10] it was 4.5 µg/mL. Moreover, the MFC entry in the data set on Candida albicans [2] was “inactive”. For the same compound, the MIC entry in the data set with Candida albicans [2] was “inactive”. Moreover, the result with Nakaseomyces glabratus, in the data set on Pichia kudriavzevii and in the data set with Aspergillus fumigatus was inactive. Besides, the Methemoglobin formation in data set [8] is listed as 5.3%. The Activity entry with Vero is recorded as “Non-toxic”. In addition, it took 38 µg/mL to reach the 90% level with Leishmania donovani (IC90). The outcome in the data set with Plasmodium berghei was Active. The compound further registered an MFC in the data set on Cryptococcus neoformans [10] of 5 µg/mL. This compound had a minimal inhibitory concentration (MIC) against Cryptococcus neoformans [10] of 5 µg/mL.
As to `COc1cc(NC(C)CCCNC(=O)NC(CCCCN)C(=O)NCCCC(C)Nc2cc(OC)cc3ccc(C(C)(C)C)nc23)c2nc(C(C)(C)C)ccc2c1.Cl` (single isomer, unassigned), the IC50 in the data set with Candida albicans [1] was 17.9 µg/mL; in the data set on Plasmodium falciparum [3], 1.3 µg/mL; in data set [5], 45 µM; in the data set with Staphylococcus aureus [6], 1.97 µg/mL; in data set [7], 7.12 µg/mL; with Staphylococcus aureus [12] it was 2.58 µg/mL. The figures for the IC50 with Leishmania donovani and in the data set on Cryptococcus neoformans [10] were 21 µg/mL and 6.45 µg/mL, respectively. The MIC with Candida albicans [1] was determined as 20 µg/mL; in the data set on Staphylococcus aureus [6] it was 5 µg/mL; in data set [7], 20 µg/mL; with Staphylococcus aureus [12] it was 5 µg/mL; against Cryptococcus neoformans [10], 10 µg/mL. Further, in the data set on Candida albicans [2], the MFC result is “inactive”. Moreover, the outcome in the data set with Nakaseomyces glabratus, in the data set with Pichia kudriavzevii and in the data set with Aspergillus fumigatus was inactive. Moreover, in data set [11], the MBC entry is “inactive”. For the same compound, the MBC in the data set with Staphylococcus aureus [6] and with Staphylococcus aureus [12] was 5 µg/mL in each case. For the same compound, the Methemoglobin formation in data set [8] is 2.25%. The Activity entry in the data set on Vero is recorded as “Non-toxic”. The compound also returned an IC90 with Leishmania donovani of 36 µg/mL. Further, the result in the data set on Plasmodium berghei was Active. In the data set with Cryptococcus neoformans [10], this compound displayed a minimal fungicidal concentration (MFC) of 10 µg/mL.
